Reference: ChEMBL document CHEMBL3997797 (J Med Chem, 2017)

Key:
CES2 (cocaine esterase) [1] = molecular target: T1, CES2 (cocaine esterase) (Homo sapiens, UniProt O00748); assay: Inhibition of human intestinal CES2 expressed in baculovirus infected sf9 cells at 10 uM using o-nitrophenyl acetate as substrate monitored at 15 secs interval for 5 mins relative to control; conditions: probe o-nitrophenyl acetate
T1 sequence (O00748 whole entry): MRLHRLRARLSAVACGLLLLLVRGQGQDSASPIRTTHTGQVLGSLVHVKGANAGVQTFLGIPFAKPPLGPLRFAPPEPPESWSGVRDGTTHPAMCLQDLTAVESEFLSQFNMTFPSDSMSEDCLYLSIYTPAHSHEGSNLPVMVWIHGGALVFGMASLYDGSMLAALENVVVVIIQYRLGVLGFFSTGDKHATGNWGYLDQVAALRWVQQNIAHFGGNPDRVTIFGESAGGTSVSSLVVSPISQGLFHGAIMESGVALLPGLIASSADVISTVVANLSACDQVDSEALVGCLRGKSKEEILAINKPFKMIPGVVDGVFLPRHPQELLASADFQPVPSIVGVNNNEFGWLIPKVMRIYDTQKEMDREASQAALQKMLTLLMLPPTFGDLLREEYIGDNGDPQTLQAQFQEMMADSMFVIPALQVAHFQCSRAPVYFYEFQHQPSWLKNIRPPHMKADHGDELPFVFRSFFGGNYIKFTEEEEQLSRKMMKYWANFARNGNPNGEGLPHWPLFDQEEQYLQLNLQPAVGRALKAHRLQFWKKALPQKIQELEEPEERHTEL

[2] = Drug metabolism in DMSO/sodium phosphate buffer assessed as tautomerization at pH 3 to 11 by UV-spectroscopic method; assay type: physicochemical
Outline: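 UV absorbance spectra recorded in aqueous 20% DMSO:80% 200 mM sodium phosphate buffer across a range of pH values to follow tautomeric form.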

[3] = molecular target: Acetylcholinesterase (Homo sapiens) (UniProt P22303); assay: Inhibition of human AChE at 10 uM using acetylthiocholine as substrate by spectrophotometric method relative to control
Sequence of Acetylcholinesterase (Homo sapiens) (P22303 whole entry): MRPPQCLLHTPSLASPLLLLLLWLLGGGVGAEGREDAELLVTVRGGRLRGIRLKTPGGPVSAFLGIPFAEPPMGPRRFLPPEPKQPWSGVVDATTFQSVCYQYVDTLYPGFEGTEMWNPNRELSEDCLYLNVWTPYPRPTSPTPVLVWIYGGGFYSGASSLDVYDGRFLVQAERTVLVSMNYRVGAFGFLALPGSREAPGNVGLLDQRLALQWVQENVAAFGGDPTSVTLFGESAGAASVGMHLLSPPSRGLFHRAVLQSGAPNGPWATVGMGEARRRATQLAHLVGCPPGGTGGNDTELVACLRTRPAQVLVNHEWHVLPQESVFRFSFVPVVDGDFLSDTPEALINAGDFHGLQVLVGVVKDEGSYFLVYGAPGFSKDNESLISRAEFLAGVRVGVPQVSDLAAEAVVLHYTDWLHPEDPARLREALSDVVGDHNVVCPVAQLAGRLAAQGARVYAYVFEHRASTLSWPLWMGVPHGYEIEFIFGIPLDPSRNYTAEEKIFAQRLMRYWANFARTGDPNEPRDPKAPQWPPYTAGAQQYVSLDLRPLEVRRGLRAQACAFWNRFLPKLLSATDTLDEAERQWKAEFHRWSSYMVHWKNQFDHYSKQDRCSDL

[4] = molecular target: T2, CES1 (liver carboxylesterase 1) (Homo sapiens, UniProt P23141); assay: Inhibition of human liver CES1 expressed in baculovirus infected sf9 cells at 10 uM using o-nitrophenyl acetate as substrate monitored at 15 secs interval for 5 mins relative to control; conditions: probe o-nitrophenyl acetate
T2 sequence (P23141 whole entry): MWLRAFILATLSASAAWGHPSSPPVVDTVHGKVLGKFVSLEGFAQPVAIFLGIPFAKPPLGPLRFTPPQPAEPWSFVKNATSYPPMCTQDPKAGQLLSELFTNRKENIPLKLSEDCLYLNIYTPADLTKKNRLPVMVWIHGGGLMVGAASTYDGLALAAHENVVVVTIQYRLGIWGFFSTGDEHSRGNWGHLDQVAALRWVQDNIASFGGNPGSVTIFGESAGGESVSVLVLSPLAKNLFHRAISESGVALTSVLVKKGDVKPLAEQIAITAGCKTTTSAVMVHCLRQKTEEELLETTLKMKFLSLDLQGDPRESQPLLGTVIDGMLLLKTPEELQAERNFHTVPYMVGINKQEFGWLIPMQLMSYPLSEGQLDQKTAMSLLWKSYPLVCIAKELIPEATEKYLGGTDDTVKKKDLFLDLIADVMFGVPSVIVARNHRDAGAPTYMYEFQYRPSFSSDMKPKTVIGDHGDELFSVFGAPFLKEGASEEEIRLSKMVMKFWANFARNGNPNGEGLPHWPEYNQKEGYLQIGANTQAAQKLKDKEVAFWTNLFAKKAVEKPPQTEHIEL
Outline: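 Purified secreted hCE1 from Sf9 culture medium, isolated by isoelectric focusing and chromatography. Inhibitor tested at a single concentration of 10 µM against o-NPA hydrolysis. Read-out is percent inhibition.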

Liver carboxylesterase 1 [5] = molecular target: T3, Liver carboxylesterase 1 (Homo sapiens, UniProt P23141); assay: Inhibition of human liver CES1 expressed in baculovirus infected sf9 cells using oseltamivir as substrate
T3 sequence (P23141 whole entry): T2 sequence (P23141 whole entry)

Liver carboxylesterase 1 [6] = molecular target: T3, Liver carboxylesterase 1; assay: Inhibition of human liver CES1 expressed in baculovirus infected sf9 cells using o-nitrophenyl acetate as substrate monitored at 15 secs interval for 5 mins
Outline: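 Purified hCE1 secreted from baculovirus-infected Sf9 cells, isolated from serum-free medium by preparative isoelectric focusing and chromatography. o-NPA hydrolysis measured with at least 8 inhibitor concentrations, each point in quadruplicate. Fractional inhibition fitted to a general partial-inhibition model (α 0 to ∞, β 0 to 1). The best model was chosen by r2 and Akaike's information criterion, and Ki was calculated from that model.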

Homo sapiens = species: Homo sapiens; assay: Selectivity ratio of Ki for human intestinal CES2 to Ki for human liver CES1
Cocaine esterase = molecular target: T4, Cocaine esterase (Homo sapiens, UniProt O00748); assay: Inhibition of human intestinal CES2 expressed in baculovirus infected sf9 cells using o-nitrophenyl acetate as substrate monitored at 15 secs interval for 5 mins
T4 sequence (O00748 whole entry): T1 sequence (O00748 whole entry)

[7] = molecular target: T2, CES1 (liver carboxylesterase 1); assay: Inhibition of human liver CES1 expressed in U373MG cells assessed as oseltamivir carboxylate formation at 5 uM using oseltamivir as substrate preincubated for 30 mins followed by compound washout and subsequent compound/substrate addition measured after 30 mins by UPLC-MS method relative to control; assay type: cell-based; parameters: scale not given: the % may be the effect or the level left; conditions: U373MG cells expressing human liver CES1, probe oseltamivir, read-out: Activity
Outline: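 U373MG cells expressing hCE1 (1 x 10^5/well) attached overnight. They were pretreated 30 min with 5 µM inhibitor, then media was replaced with fresh media containing 20 µM oseltamivir plus 5 µM inhibitor for 30 min. Media was mixed with an equal volume of acetonitrile and metabolites were quantified by UPLC-MS. Run in duplicate with DMSO control.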

CES2 (cocaine esterase) [8] = molecular target: T1, CES2 (cocaine esterase); assay: Inhibition of human intestinal CES2 expressed in U373MG cells assessed as 7-ethyl-10-hydroxycamptothecin formation at 5 uM using irinotecan as substrate preincubated for 1 hr followed by substrate addition measured after 5 mins by HPLC method relative to control; assay type: cell-based; parameters: scale not given: the % may be the effect or the level left; conditions: U373MG cells expressing human intestinal CES2, probe irinotecan, read-out: Activity
U373 MG [9] = assay: Growth inhibition of human U373MG cells after 72 hrs; assay type: cell-based, U-373MG ATCC
U373 MG [10] = assay: Cytotoxicity against human U373MG cells assessed as cell viability after 30 mins relative to control; assay type: cell-based; conditions: u-373mg atcc, 0.5 h

## O=C1C=C(Nc2ccccc2)c2ccccc2C1=O
CES2 (cocaine esterase) [1]
  inhibition at 5 min, 10 µM: 12%
[2]
  Drug metabolism: Metabolite_Detected
[3]
  inhibition: 5%
[4]
  inhibition at 5 min, 10 µM: 30%

## CN(C1=CC(=O)C(=O)c2ccccc21)c1ccc(I)cc1
Liver carboxylesterase 1 [5]
  Ki: 148 nM
Liver carboxylesterase 1 [6]
  Ki: 400 to 408 nM
CES2 (cocaine esterase) [1]
  inhibition at 5 min, 10 µM: 83%
Homo sapiens
  Ratio Ki: 4 to 11
Cocaine esterase
  Ki: 284 nM
[3]
  inhibition: 31%

## O=C1C=C(Oc2ccc(F)cc2)c2ccccc2C1=O
[7]
  activity at 0.5 h, 5 µM: 25%
Liver carboxylesterase 1 [6]
  Ki: 45.3 nM
[2]
  Drug metabolism: Metabolite_Notdetected
[3]
  inhibition: 22%

## O=C1C=C(Nc2ccc(Cl)cc2)c2ccccc2C1=O
CES2 (cocaine esterase) [1]
  inhibition at 5 min, 10 µM: 22%
[3]
  inhibition: 23%
[4]
  inhibition at 5 min, 10 µM: 33%

## O=C1C=C(Oc2ccc(Cl)cc2)c2ccccc2C1=O
[7]
  activity at 0.5 h, 5 µM: 20%
Liver carboxylesterase 1 [6]
  Ki: 18.9 nM
[3]
  inhibition: 31%

## CN(C1=CC(=O)C(=O)c2ccccc21)c1ccccc1
[7]
  activity at 0.5 h, 5 µM: 8%
Liver carboxylesterase 1 [5]
  Ki: 32.1 nM
CES2 (cocaine esterase) [8]
  activity at 5 min, 5 µM: 77%
Liver carboxylesterase 1 [6]
  Ki: 90 nM
U373 MG [9]
  IC50: 12800 nM
CES2 (cocaine esterase) [1]
  inhibition at 5 min, 10 µM: 33%
[2]
  Drug metabolism: Metabolite_Notdetected
[3]
  inhibition: 3%
U373 MG [10]
  Activity: 99%

## Cc1ccc(OC2=CC(=O)C(=O)c3ccccc32)cc1
[7]
  activity at 0.5 h, 5 µM: 13%
Liver carboxylesterase 1 [6]
  Ki: 4.44 nM
[3]
  inhibition: 8%

## CN(C1=CC(=O)C(=O)c2ccccc21)c1ccc(Br)cc1
[7]
  activity at 0.5 h, 5 µM: 19%
Liver carboxylesterase 1 [5]
  Ki: 17.2 nM
CES2 (cocaine esterase) [8]
  activity at 5 min, 5 µM: 89%
Liver carboxylesterase 1 [6]
  Ki: 16.1 nM
Homo sapiens
  Ratio Ki: 4 to 11
Cocaine esterase
  Ki: 1840 nM
[3]
  inhibition: 12%

## O=C1C=C(Nc2ccc(F)cc2)c2ccccc2C1=O
CES2 (cocaine esterase) [1]
  inhibition at 5 min, 10 µM: 14%
[3]
  inhibition: 21%
[4]
  inhibition at 5 min, 10 µM: 40%

## COc1ccc(OC2=CC(=O)C(=O)c3ccccc32)cc1
[7]
  activity at 0.5 h, 5 µM: 14%
Liver carboxylesterase 1 [6]
  Ki: 17.8 nM
[3]
  inhibition: 18%

## O=C1C=C(Nc2ccc(Br)cc2)c2ccccc2C1=O
CES2 (cocaine esterase) [1]
  inhibition at 5 min, 10 µM: 12%
[3]
  inhibition: 16%
[4]
  inhibition at 5 min, 10 µM: 26%

## CC1(C)CCC2=C(O1)c1ccccc1C(=O)C2=O [LAPACHONE]
[7]
  activity at 0.5 h, 5 µM: 12%
Liver carboxylesterase 1 [6]
  Ki: 1220 nM
[3]
  inhibition: 10%

## COc1ccc(NC2=CC(=O)C(=O)c3ccccc32)cc1
CES2 (cocaine esterase) [1]
  inhibition at 5 min, 10 µM: 12%
[3]
  inhibition: 5%
[4]
  inhibition at 5 min, 10 µM: 26%

## Cc1ccc(N(C)C2=CC(=O)C(=O)c3ccccc32)cc1
[7]
  activity at 0.5 h, 5 µM: 2%
Liver carboxylesterase 1 [5]
  Ki: 4.9 nM
CES2 (cocaine esterase) [8]
  activity at 5 min, 5 µM: 93%
Liver carboxylesterase 1 [6]
  Ki: 11.1 nM
U373 MG [9]
  IC50: 4600 nM
CES2 (cocaine esterase) [1]
  inhibition at 5 min, 10 µM: 25%
[3]
  inhibition: 3%
U373 MG [10]
  Activity: 100%

## COc1ccc(N(C)C2=CC(=O)C(=O)c3ccccc32)cc1
[7]
  activity at 0.5 h, 5 µM: 6%
Liver carboxylesterase 1 [5]
  Ki: 17.7 nM
CES2 (cocaine esterase) [8]
  activity at 5 min, 5 µM: 77%
Liver carboxylesterase 1 [6]
  Ki: 81.6 nM
CES2 (cocaine esterase) [1]
  inhibition at 5 min, 10 µM: 7%
[3]
  inhibition: 1%

## CN(C1=CC(=O)C(=O)c2ccccc21)c1ccc(Cl)cc1
[7]
  activity at 0.5 h, 5 µM: 5%
Liver carboxylesterase 1 [5]
  Ki: 12.9 nM
CES2 (cocaine esterase) [8]
  activity at 5 min, 5 µM: 91%
Liver carboxylesterase 1 [6]
  Ki: 19.2 nM
CES2 (cocaine esterase) [1]
  inhibition at 5 min, 10 µM: 30%
[3]
  inhibition: 4%

## O=C1C=C(Oc2ccccc2)c2ccccc2C1=O
[7]
  activity at 0.5 h, 5 µM: 19%
Liver carboxylesterase 1 [6]
  Ki: 23.8 nM
[2]
  Drug metabolism: Metabolite_Notdetected
[3]
  inhibition: 11%

## O=C1C=C(Oc2ccc(I)cc2)c2ccccc2C1=O
Liver carboxylesterase 1 [6]
  Ki: 4.7 nM
[3]
  inhibition: 25%

## O=C1C=C(Oc2ccc(Br)cc2)c2ccccc2C1=O
[7]
  activity at 0.5 h, 5 µM: 47%
Liver carboxylesterase 1 [6]
  Ki: 14.3 nM
[3]
  inhibition: 26%

## Cc1ccc(NC2=CC(=O)C(=O)c3ccccc32)cc1
CES2 (cocaine esterase) [1]
  inhibition at 5 min, 10 µM: 15%
[3]
  inhibition: 17%
[4]
  inhibition at 5 min, 10 µM: 44%

## O=C1C=C(Nc2ccc(I)cc2)c2ccccc2C1=O
CES2 (cocaine esterase) [1]
  inhibition at 5 min, 10 µM: 10%
[3]
  inhibition: 16%
[4]
  inhibition at 5 min, 10 µM: 41%

## CN(C1=CC(=O)C(=O)c2ccccc21)c1ccc(F)cc1
[7]
  activity at 0.5 h, 5 µM: 1%
Liver carboxylesterase 1 [5]
  Ki: 37.6 nM
CES2 (cocaine esterase) [8]
  activity at 5 min, 5 µM: 92%
Liver carboxylesterase 1 [6]
  Ki: 163 nM
U373 MG [9]
  IC50: 3900 nM
CES2 (cocaine esterase) [1]
  inhibition at 5 min, 10 µM: 19%
[2]
  Drug metabolism: Metabolite_Notdetected
[3]
  inhibition: 1%
U373 MG [10]
  Activity: 96%
